In ChEMBL document CHEMBL1135280, “Synthesis and pharmacological evaluation of 6-piperidino- and 6-piperazinoalkyl-2(3H)-benzothiazolones as mixed sigma/5-HT(1A) ligands” (Bioorg Med Chem Lett, 2002) one finds Ki and Ratio data, which are given here for twelve compounds.

Assay [1] concerns the target T1, Muscarinic acetylcholine receptor M1 (Rattus norvegicus, UniProt P08482).
T1 sequence (P08482 whole entry): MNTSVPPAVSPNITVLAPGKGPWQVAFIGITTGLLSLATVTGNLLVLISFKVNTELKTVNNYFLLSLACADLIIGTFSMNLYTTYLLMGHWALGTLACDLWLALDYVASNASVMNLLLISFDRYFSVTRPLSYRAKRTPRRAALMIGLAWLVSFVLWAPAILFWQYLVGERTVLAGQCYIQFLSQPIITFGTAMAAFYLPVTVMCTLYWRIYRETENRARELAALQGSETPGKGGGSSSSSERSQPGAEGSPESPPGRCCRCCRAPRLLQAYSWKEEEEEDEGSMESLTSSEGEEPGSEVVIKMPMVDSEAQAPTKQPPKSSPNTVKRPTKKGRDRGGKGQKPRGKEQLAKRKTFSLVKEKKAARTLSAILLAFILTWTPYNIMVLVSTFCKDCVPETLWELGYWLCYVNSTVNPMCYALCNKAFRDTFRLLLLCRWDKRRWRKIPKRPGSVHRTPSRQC
In words: In vitro binding affinity towards Muscarinic acetylcholine receptor M1 by displacing [3H]- telenzepine from rat brain membrane.

A short description of assay [2]: Binding affinity ratio towards sigma receptor compared to the 5-hydroxytryptamine 1A receptor.
Assay [3] addresses T2, Sigma non-opioid intracellular receptor 1 (Homo sapiens, UniProt Q99720). Briefly: In vitro binding affinity for Sigma opioid receptor by displacement of [3H]DTG. (Loss of bound radioactivity is the signal in a displacement assay; it reports binding, not function.)
The target in the next assay is D(2) dopamine receptor (Rattus norvegicus, UniProt P61169). In words: Displacement of [3H]- raclopride from rat striatum Dopamine receptor D2.
D(2) dopamine receptor, sequence (P61169 whole entry): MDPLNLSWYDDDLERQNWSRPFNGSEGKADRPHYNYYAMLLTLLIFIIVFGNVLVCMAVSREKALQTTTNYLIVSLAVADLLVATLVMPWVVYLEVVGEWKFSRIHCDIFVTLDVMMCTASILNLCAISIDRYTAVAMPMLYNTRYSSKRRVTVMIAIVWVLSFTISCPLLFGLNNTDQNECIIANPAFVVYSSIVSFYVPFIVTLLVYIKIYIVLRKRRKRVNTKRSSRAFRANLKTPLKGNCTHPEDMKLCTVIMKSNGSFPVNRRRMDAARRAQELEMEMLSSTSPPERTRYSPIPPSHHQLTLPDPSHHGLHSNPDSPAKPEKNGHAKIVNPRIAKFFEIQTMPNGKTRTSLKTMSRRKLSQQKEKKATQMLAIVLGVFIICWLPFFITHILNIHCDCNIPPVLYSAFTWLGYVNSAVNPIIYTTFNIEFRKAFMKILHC
The target of the next assay is Histamine H1 receptor (Rattus norvegicus, UniProt P31390). Briefly: Displacement of [3H]- pyrilamine from rat brain membrane Histamine H1 receptor.
Histamine H1 receptor, sequence (P31390 whole entry): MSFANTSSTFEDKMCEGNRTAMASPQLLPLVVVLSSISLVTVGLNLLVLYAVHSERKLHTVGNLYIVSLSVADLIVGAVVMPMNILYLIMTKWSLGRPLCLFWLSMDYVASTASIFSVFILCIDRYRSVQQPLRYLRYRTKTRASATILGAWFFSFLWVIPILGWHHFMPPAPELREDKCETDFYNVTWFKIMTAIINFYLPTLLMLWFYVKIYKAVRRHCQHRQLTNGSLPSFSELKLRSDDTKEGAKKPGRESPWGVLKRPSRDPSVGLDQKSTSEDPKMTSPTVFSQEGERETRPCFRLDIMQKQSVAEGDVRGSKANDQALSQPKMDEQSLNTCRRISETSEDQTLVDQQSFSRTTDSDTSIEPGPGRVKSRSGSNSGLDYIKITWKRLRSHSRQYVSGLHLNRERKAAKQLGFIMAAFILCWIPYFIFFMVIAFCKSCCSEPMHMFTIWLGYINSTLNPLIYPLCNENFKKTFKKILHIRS
In assay [4] the target is T3, 5-hydroxytryptamine receptor 1A (Rattus norvegicus, UniProt P19327).
T3 sequence (P19327 whole entry): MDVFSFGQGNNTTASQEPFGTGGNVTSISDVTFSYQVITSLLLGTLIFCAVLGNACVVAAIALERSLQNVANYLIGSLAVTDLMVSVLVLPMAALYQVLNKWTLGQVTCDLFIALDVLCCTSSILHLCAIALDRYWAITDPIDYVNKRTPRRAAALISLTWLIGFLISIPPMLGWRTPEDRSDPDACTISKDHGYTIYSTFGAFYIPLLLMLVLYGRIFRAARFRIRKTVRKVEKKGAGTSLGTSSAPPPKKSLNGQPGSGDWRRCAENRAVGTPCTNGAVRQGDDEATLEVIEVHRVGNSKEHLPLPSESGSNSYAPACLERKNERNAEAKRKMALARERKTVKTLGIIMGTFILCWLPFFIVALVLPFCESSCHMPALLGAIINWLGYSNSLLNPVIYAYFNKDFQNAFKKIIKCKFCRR
In words: Displacement of […] membrane 5-hydroxytryptamine 1A receptor. The essentials: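 Radioligand displacement on rat brain membranes, run by an external laboratory. [3H]prazosin and [3H]ketanserin were used with cortex, and [3H]-8-OH-DPAT with hippocampus.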

The species named for a further assay is Rattus norvegicus. Briefly: In vitro binding affinity ratio between Sigma opioid receptor and 5-hydroxytryptamine 1A receptor.
Assay [5] addresses T2, Sigma non-opioid intracellular receptor 1. In words: In vitro binding affinity towards Sigma opioid receptor type 1 by using [3H]- (+)-pentazocine as radioligand.
Assay [6] has the same target. Briefly: Binding affinity ratio between Sigma opioid receptor type 1 and Sigma opioid receptor type 2. The essentials:
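Selectivity ratio of σ1 to σ2 affinity, determined only for compounds with high affinity at sigma sites. σ1 affinity was measured with (+)-pentazocine and σ2 affinity with DTG as radioligands.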

In assay [7] the target is T1, Muscarinic acetylcholine receptor M1. In words: In vitro binding affinity towards Muscarinic acetylcholine receptor M1 by displacing [3H]- telenzepine from rat brain membrane.
The target of another assay is Sigma 2 receptor. In words: In vitro binding affinity towards Sigma opioid receptor type 2 by using [3H]- DTG in the presence of 1 uM (+)- pentazocine.

T2 sequence (Q99720 whole entry): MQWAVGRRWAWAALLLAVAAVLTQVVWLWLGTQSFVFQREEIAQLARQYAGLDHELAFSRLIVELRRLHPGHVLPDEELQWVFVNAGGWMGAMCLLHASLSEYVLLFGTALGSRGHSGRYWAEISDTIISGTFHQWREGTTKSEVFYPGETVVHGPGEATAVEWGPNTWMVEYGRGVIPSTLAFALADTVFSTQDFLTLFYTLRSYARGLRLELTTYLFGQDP

The Ki is a measure of affinity in units of concentration, obtained from inhibition or displacement. With `C[C@@H]1CN(CCCCc2ccc3c(c2)sc(=O)n3C)C[C@H](C)N1`, the inhibition constant Ki in assay [1] was greater than 100000 nM; in [3] it was 100 nM; on D(2) dopamine receptor it was greater than 100000 nM; on Histamine H1 receptor, greater than 100000 nM; in assay [4] it was greater than 100000 nM. In addition, the Ratio in assay [2] was less than 0.001.
As for `Cn1c(=O)sc2cc(CCN3CCC(c4ccccc4)CC3)ccc21`, the Ratio in the assay listed under Rattus norvegicus was determined as 0.5; in [6] it was 10. For the same compound, the Ki in assay [1] turned out to be 1000 nM; in assay [5] it was 20 nM; in assay [3], 2 nM; on D(2) dopamine receptor it was 1000 nM; at Histamine H1 receptor, 20 nM; in assay [4], 4 nM.
In the case of `Cn1c(=O)sc2cc(CCCCN3CCC(Cc4ccccc4)CC3)ccc21`, in assay [2], the Ratio stood at 0.17. In addition, the Ki in [7] came out at 200 nM; in assay [3], 5 nM; at D(2) dopamine receptor, 100 nM; on Histamine H1 receptor, 9 nM; in assay [4] it was 30 nM.
With `Cn1c(=O)sc2cc(CCN3CCC(Cc4ccccc4)CC3)ccc21`, the Ki in assay [1] was 100 nM; in [3] it was 5 nM; at D(2) dopamine receptor it was greater than 100 nM; at Histamine H1 receptor, 3 nM; in assay [4], 4 nM. The Ratio in assay [2] was found to be 1.25.
Turning to `Cn1c(=O)sc2cc(CCCCN3CCC(c4ccccc4)CC3)ccc21`, the Ratio in assay [2] was found to be 0.3. For the same compound, the inhibition constant (Ki) in [3] was 3 nM; on D(2) dopamine receptor it was 30 nM; on Histamine H1 receptor, 6000 nM; in assay [4] it was 10 nM.
Turning to `Cn1c(=O)sc2cc(CCCCN3CCN(Cc4ccccc4)CC3)ccc21`, the Ki in assay [1] was 10000 nM; on Sigma 2 receptor, 2 nM; in assay [5], 37.2 nM; in assay [3], 2 nM; on D(2) dopamine receptor, 10000 nM; at Histamine H1 receptor, less than 100 nM. Moreover, the Ki in assay [4] worked out at 40 nM.
For the compound `Cn1c(=O)sc2cc(CCN3CCN(Cc4ccccc4)CC3)ccc21`, the inhibition constant Ki in [1] is 500 nM; in assay [3], 3 nM; on D(2) dopamine receptor, greater than 10000 nM; on Histamine H1 receptor, 7 nM; in [4], 30 nM. The Ratio in assay [2] is 0.1.
For `Cn1c(=O)sc2cc(CCN3CCN(Cc4ccc(Cl)cc4Cl)CC3)ccc21`, the Ratio in assay [2] was 0.08. The inhibitory constant (Ki) is 8 nM in assay [3], 100 nM at D(2) dopamine receptor, 10 nM on Histamine H1 receptor and 100 nM in assay [4].
As to `Cn1c(=O)sc2cc(CCN3CCN(Cc4ccc(Cl)c(Cl)c4)CC3)ccc21`, the inhibitory constant (Ki) in assay [1] is 1000 nM; in assay [3], 5 nM; on D(2) dopamine receptor, 200 nM; on Histamine H1 receptor, 40 nM; in assay [4] it was 30 nM. Moreover, in assay [2], the Ratio turned out to be 0.17.
On to `C[C@@H]1CN(CCc2ccc3c(c2)sc(=O)n3C)C[C@H](C)N1`, for which the inhibitory constant (Ki) is greater than 10000 nM in assay [1]; 2000 nM in assay [3]; greater than 10000 nM on D(2) dopamine receptor; 20000 nM on Histamine H1 receptor; greater than 10000 nM in assay [4]. Besides, in [2], the Ratio was less than 0.2.
With `Cn1c(=O)sc2cc(CCCCN3CCN(Cc4ccc(Cl)c(Cl)c4)CC3)ccc21`, the results for the Ratio (in the assay filed under Rattus norvegicus; in assay [6]) were 0.006 and 70, respectively. Also, the Ki is 500 nM in assay [1]; 139 nM in assay [5]; 2 nM in assay [3]; 100 nM on D(2) dopamine receptor; 9 nM at Histamine H1 receptor; 300 nM in [4].
As to `Cn1c(=O)sc2cc(CCCCN3CCN(Cc4ccc(Cl)cc4Cl)CC3)ccc21`, the Ki in assay [1] was less than 10000 nM; in assay [3], 9 nM; at D(2) dopamine receptor, 100 nM; on Histamine H1 receptor it was less than 100 nM; in assay [4] it was 200 nM. Moreover, the Ratio in assay [2] is 0.04.
